These results are taken from ChEMBL document CHEMBL1145035, “Design of selective peptidomimetic agonists for the human orphan receptor BRS-3” (J Med Chem, 2003).

Assay [1] can be described thus: Emax.
The target in assay [2] is T1, Neuromedin-B receptor (Homo sapiens, UniProt P28336). As to the kind of experiment: Effective concentration required against nueromedin B receptor (NMB-R) in CHO cells by using FLIPR assay. It is filed as functional, cell-based. Summed up: (§1)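 Intracellular Ca2+ mobilization was read by FLIPR in CHO cells transfected with the human receptor. NMB was the reference for NMB-R and GRP for GRP-R. EC50 values (±SEM) come from independent concentration–response curves, 4 to 30 per compound depending on the series.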
Target sequence in this assay (P28336 whole entry, looked up): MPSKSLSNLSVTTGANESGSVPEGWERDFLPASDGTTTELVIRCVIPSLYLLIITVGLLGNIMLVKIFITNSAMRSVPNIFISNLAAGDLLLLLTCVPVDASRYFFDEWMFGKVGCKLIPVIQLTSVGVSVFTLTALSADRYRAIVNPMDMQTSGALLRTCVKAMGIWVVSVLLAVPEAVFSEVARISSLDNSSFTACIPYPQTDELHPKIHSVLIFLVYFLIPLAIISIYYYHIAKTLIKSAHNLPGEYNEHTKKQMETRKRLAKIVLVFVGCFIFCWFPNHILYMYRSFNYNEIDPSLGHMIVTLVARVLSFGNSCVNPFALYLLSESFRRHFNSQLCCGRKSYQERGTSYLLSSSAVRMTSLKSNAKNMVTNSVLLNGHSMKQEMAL

Assay [3] addresses T2, Gastrin-releasing peptide receptor (Homo sapiens, UniProt P30550). As to the kind of experiment: Effective concentration required against gastrin releasing peptide receptor (GRP-R) in CHO cells by using FLIPR assay. It is filed as functional, cell-based. An outline of the steps: as §1
Target sequence in this assay (P30550 whole entry, looked up): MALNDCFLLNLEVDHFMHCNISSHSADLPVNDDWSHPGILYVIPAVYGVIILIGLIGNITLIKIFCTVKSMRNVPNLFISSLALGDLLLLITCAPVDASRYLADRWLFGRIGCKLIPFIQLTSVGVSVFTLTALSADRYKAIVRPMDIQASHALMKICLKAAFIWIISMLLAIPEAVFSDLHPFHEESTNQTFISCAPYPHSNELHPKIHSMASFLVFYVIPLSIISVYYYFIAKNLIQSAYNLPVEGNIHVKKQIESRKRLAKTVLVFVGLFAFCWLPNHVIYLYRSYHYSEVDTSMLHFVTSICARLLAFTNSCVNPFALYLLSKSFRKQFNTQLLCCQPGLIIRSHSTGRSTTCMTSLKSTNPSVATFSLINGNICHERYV
Assay [4] deals with T3, Bombesin receptor subtype-3 (Homo sapiens, UniProt P32247).
T3 sequence (P32247 whole entry): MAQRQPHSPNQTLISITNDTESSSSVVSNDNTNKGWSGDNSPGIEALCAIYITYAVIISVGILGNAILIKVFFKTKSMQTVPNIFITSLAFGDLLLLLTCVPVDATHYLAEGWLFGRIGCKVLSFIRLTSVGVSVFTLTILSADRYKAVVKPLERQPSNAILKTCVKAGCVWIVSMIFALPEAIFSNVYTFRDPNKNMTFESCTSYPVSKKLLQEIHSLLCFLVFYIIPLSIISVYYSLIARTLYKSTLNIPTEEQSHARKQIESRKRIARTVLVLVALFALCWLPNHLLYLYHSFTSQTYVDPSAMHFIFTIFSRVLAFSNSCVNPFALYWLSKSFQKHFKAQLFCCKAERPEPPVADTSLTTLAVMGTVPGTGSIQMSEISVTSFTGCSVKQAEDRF
Description: Effective concentration required against human bombesin receptor 3 (BRS-3) in CHO cells by using FLIPR assay. It is filed as functional, cell-based.

Assay [5] has as its target T1, Neuromedin-B receptor. As to the kind of experiment: Effective concentration required against nueromedin B receptor (NMB-R) in CHO cells by using FLIPR assay. The format is functional, cell-based. An outline of the steps: as §1
Target sequence in this assay (P28336 whole entry): as the sequence (P28336 whole entry, looked up) above
The target of assay [6] is T2, Gastrin-releasing peptide receptor. As to the kind of experiment: Effective concentration required against gastrin releasing peptide receptor (GRP-R) in CHO cells by using FLIPR assay. The format is functional, cell-based.
Target sequence in this assay (P30550 whole entry): as the sequence (P30550 whole entry, looked up) above

Each structure is given as a SMILES string. The source made the active and inactive calls. The rule behind the calls is not given here. Peptide text beside a SMILES is read from it. * marks the point of attachment. NHPhenethyl = c1ccc(CCN*)cc1; PhAc = O=C(Cc1ccccc1)*

`O=C(Cc1cc2ccccc2[nH]1)NNC(=O)NC(Cc1c[nH]c2ccccc12)C(=O)NCCc1ccccc1` (centres undefined) returned an Emax in assay [1] of 84. Moreover, the NA entry (on Neuromedin-B receptor [2]; in assay [3]) was “inactive” each time.

Regarding `O=C(CNCc1cccnc1)NC(Cc1c[nH]c2ccccc12)C(=O)NCCc1ccccc1` (centres undefined), the Emax in assay [1] was determined as 82. Further, the NA result (on Neuromedin-B receptor [2]; in assay [3]) was “inactive” throughout.

Broadly, the EC50 is the midpoint of the concentration-response curve. Lower therefore signals higher potency in that assay. On to `O=C(NNCc1ccc(Cl)cc1)NC(Cc1c[nH]c2ccccc12)C(=O)NCCc1ccccc1` (centres undefined), for which, in assay [1], the Emax came to 83. For the same compound, the NA result (on Neuromedin-B receptor [2]; in assay [3]) was “inactive” throughout. The EC50 in assay [4] was 6 nM.

Regarding `O=C(Cc1ccc(Cl)cc1)NNC(=O)NC(Cc1c[nH]c2ccccc12)C(=O)NCCc1ccccc1` (centres undefined), the Emax in assay [1] stood at 89. Also, the NA result (on Neuromedin-B receptor [2]; in assay [3]) was “inactive” in each case.

Compound `O=C(N/N=C/c1ccc(-c2cccs2)cc1)NC(Cc1c[nH]c2ccccc12)C(=O)NCCc1ccccc1` (centres undefined) yielded an Emax in assay [1] of 58. Also, the NA result (on Neuromedin-B receptor [2]; in assay [3]) was “inactive” throughout. In assay [4], this compound returned an EC50 of 7900 nM.

For the compound `CSCC[C@H](NC(=O)[C@H](Cc1ccccc1)NC(=O)[C@H](Cc1cnc[nH]1)NC(=O)CNC(=O)[C@@H](NC(=O)[C@H](C)NC(=O)[C@H](Cc1c[nH]c2ccccc12)NC(=O)[C@H](CC(C)C)NC(=O)[C@H](CC(N)=O)NC(=O)CN)[C@@H](C)O)C(N)=O`, the figures for the EC50 (on Neuromedin-B receptor [5]; in assay [6]; in assay [4]) were 120 nM, 41 nM and 4500 nM, respectively.

In assay [1], `O=C(CNCc1ccc(Cl)cc1)NC(Cc1c[nH]c2ccccc12)C(=O)NCCc1ccccc1` (centres undefined) returned an Emax of 81. Besides, the NA result (on Neuromedin-B receptor [2]; in assay [3]) was “inactive” in each case.

As for `C[C@H](NC(=O)Cc1cccnc1)C(=O)N[C@@H](Cc1c[nH]c2ccccc12)C(=O)NCCc1ccccc1`, in assay [1], the Emax turned out to be 74. Moreover, the NA result (at Neuromedin-B receptor [2]; in assay [3]) was “inactive” in each case.

The compound `C[C@H](NC(=O)Cc1cc2ccccc2[nH]1)C(=O)N[C@@H](Cc1c[nH]c2ccccc12)C(=O)NCCc1ccccc1` registered an Emax in assay [1] of 69. The NA entry (on Neuromedin-B receptor [2]; in assay [3]) was “inactive” each time. The EC50 in assay [4] stood at 79 nM.

Regarding `CSCC[C@H](NC(=O)[C@H](CC(C)C)NC(=O)[C@H](Cc1c[nH]cn1)NC(=O)CNC(=O)[C@@H](NC(=O)[C@H](C)NC(=O)[C@H](Cc1c[nH]c2ccccc12)NC(=O)[C@H](Cc1c[nH]cn1)NC(=O)[C@H](CC(N)=O)NC(=O)CNC(=O)[C@H](CCCN=C(N)N)NC(=O)[C@@H]1CCCN1C(=O)[C@H](Cc1ccc(O)cc1)NC(=O)[C@H](CCSC)NC(=O)[C@H](CCCCN)NC(=O)[C@@H](NC(=O)[C@H](CC(C)C)NC(=O)[C@@H](NC(=O)[C@@H](NC(=O)CNC(=O)CNC(=O)CNC(=O)[C@H](C)NC(=O)[C@@H]1CCCN1C(=O)[C@H](CC(C)C)NC(=O)[C@@H]1CCCN1C(=O)[C@@H](N)C(C)C)[C@@H](C)O)C(C)C)[C@@H](C)O)C(C)C)C(N)=O`, the EC50 at Neuromedin-B receptor [5] was determined as 3200 nM; in assay [6], 34 nM; in assay [4], 6400 nM.

As for `C[C@H](NCc1ccc(Cl)cc1)C(=O)N[C@@H](Cc1c[nH]c2ccccc12)C(=O)NCCc1ccccc1`, the Emax in assay [1] turned out to be 83. In addition, the NA result (at Neuromedin-B receptor [2]; in assay [3]) was “inactive” throughout. Moreover, in assay [4], the midpoint of the response, the EC50, lay at 4 nM.

As for `C[C@H](NC(=O)Cc1ccccc1)C(=O)N[C@@H](Cc1c[nH]c2ccccc12)C(=O)NCCc1ccccc1` (PhAc-Ala-Trp-NHPhenethyl), in assay [1], the Emax turned out to be 71. Moreover, the NA entry (on Neuromedin-B receptor [2]; in assay [3]) was “inactive” throughout. Also, in assay [4], the EC50 turned out to be 2.1 nM.

`NC(=O)CC[C@H](NC(=O)Cc1cc2ccccc2[nH]1)C(=O)N[C@@H](Cc1c[nH]c2ccccc12)C(=O)NCCc1ccccc1`: in assay [1], the Emax was 82. Further, the NA result (at Neuromedin-B receptor [2]; in assay [3]) was “inactive” throughout.

`O=C(CNCCc1ccccc1)NC(Cc1c[nH]c2ccccc12)C(=O)NCCc1ccccc1` (centres undefined) showed an Emax in assay [1] of 92. In addition, the NA result (at Neuromedin-B receptor [2]; in assay [3]) was “inactive” each time.

Turning to `O=C(CC1NCCc2ccccc21)NNC(=O)NC(Cc1c[nH]c2ccccc12)C(=O)NCCc1ccccc1` (centres undefined), the Emax in assay [1] was 95. Further, the NA entry (on Neuromedin-B receptor [2]; in assay [3]) was “inactive” each time. The same compound displayed an EC50 in assay [4] of 9.3 nM.

In assay [1], `C[C@H](NC(=O)CCc1ccc(Cl)cc1)C(=O)N[C@@H](Cc1c[nH]c2ccccc12)C(=O)NCCc1ccccc1` displayed an Emax of 30. In addition, the NA entry (at Neuromedin-B receptor [2]; in assay [3]) was “inactive” in each case. In assay [4], this compound returned an EC50 of 6400 nM.

On to `O=C(NNCc1ccco1)NC(Cc1c[nH]c2ccccc12)C(=O)NCCc1ccccc1` (centres undefined), for which, in assay [1], the Emax turned out to be 96. The NA entry (on Neuromedin-B receptor [2]; in assay [3]) was “inactive” each time. Further, it took 24 nM to reach a half-maximal effect in assay [4] (EC50).

`C[C@H](NCc1ccccc1)C(=O)N[C@@H](Cc1c[nH]c2ccccc12)C(=O)NCCc1ccccc1` yielded an Emax in assay [1] of 86. The NA entry (at Neuromedin-B receptor [2]; in assay [3]) was “inactive” each time. The compound further displayed an EC50 in assay [4] of 46 nM.

Consider `O=C(N/N=C/c1ccc(Cl)cc1)NC(Cc1c[nH]c2ccccc12)C(=O)NCCc1ccccc1` (centres undefined), for which the Emax in assay [1] is 78. Also, the NA entry (on Neuromedin-B receptor [2]; in assay [3]) was “inactive” each time. In addition, a half-maximal response in assay [4] (EC50) required 2700 nM.

With `C[C@H](NC(=O)Cc1ccc2c(c1)OCO2)C(=O)N[C@@H](Cc1c[nH]c2ccccc12)C(=O)NCCc1ccccc1`, the Emax in assay [1] was determined as 75. Besides, the NA result (at Neuromedin-B receptor [2]; in assay [3]) was “inactive” throughout. The compound also showed an EC50 in assay [4] of 7.8 nM.

In assay [1], `C[C@H](NC(=O)CC1NCCc2ccccc21)C(=O)N[C@@H](Cc1c[nH]c2ccccc12)C(=O)NCCc1ccccc1` (some centres undefined) registered an Emax of 69. Also, the NA result (on Neuromedin-B receptor [2]; in assay [3]) was “inactive” each time. In assay [4], this compound displayed a concentration for a half-maximal effect (EC50) of 310 nM.

As for `O=C(Cc1ccccc1)NNC(=O)NC(Cc1c[nH]c2ccccc12)C(=O)NCCc1ccccc1` (centres undefined), the Emax in assay [1] is 86. Further, the NA result (at Neuromedin-B receptor [2]; in assay [3]) was “inactive” in each case.

With `NC(=O)CC[C@H](NC(=O)[C@H](N)Cc1ccccc1)C(=O)N[C@@H](Cc1c[nH]c2ccccc12)C(=O)NCCc1ccccc1`, the NA entry (at Neuromedin-B receptor [2]; in assay [3]) was “inactive” in each case. The same compound yielded an EC50 in assay [4] of 710 nM.

With `O=C(NNCc1ccccc1)NC(Cc1c[nH]c2ccccc12)C(=O)NCCc1ccccc1` (centres undefined), the Emax in assay [1] was 81. Moreover, the NA result (on Neuromedin-B receptor [2]; in assay [3]) was “inactive” throughout. This compound also gave an EC50 in assay [4] of 15 nM.

For `O=C(CNCc1ccccc1)NC(Cc1c[nH]c2ccccc12)C(=O)NCCc1ccccc1` (centres undefined), in assay [1], the Emax is 87. For the same compound, the NA entry (on Neuromedin-B receptor [2]; in assay [3]) was “inactive” each time.

Consider `O=C(N/N=C/c1ccco1)NC(Cc1c[nH]c2ccccc12)C(=O)NCCc1ccccc1` (centres undefined), for which the Emax in assay [1] came to 94. Besides, the NA result (on Neuromedin-B receptor [2]; in assay [3]) was “inactive” in each case. In addition, the EC50 in assay [4] is 1.5 nM.

Compound `C[C@H](NCCc1ccccc1)C(=O)N[C@@H](Cc1c[nH]c2ccccc12)C(=O)NCCc1ccccc1` came in with an Emax in assay [1] of 82. Moreover, the NA result (at Neuromedin-B receptor [2]; in assay [3]) was “inactive” in each case.

Regarding `O=C(CN1CCC(Cc2ccccc2)CC1)NC(Cc1c[nH]c2ccccc12)C(=O)NCCc1ccccc1` (centres undefined), the Emax in assay [1] worked out at 84. The NA entry (at Neuromedin-B receptor [2]; in assay [3]) was “inactive” throughout. Further, a half-maximal response in assay [4] (EC50) required 30 nM.

Turning to `NC(=O)CC[C@H](NC(=O)CCc1ccc(Cl)cc1)C(=O)N[C@@H](Cc1c[nH]c2ccccc12)C(=O)NCCc1ccccc1`, the Emax in assay [1] is 68. In addition, the NA entry (at Neuromedin-B receptor [2]; in assay [3]) was “inactive” in each case. This compound displayed an EC50 in assay [4] of 230 nM.

Turning to `O=C(Cc1cccnc1)NNC(=O)NC(Cc1c[nH]c2ccccc12)C(=O)NCCc1ccccc1` (centres undefined), the Emax in assay [1] was 102. The NA result (at Neuromedin-B receptor [2]; in assay [3]) was “inactive” in each case. Besides, it took 1.4 nM to reach a half-maximal effect in assay [4] (EC50).

For the compound `O=C(CC1NCCc2ccccc21)NNC(=O)N[C@H](Cc1c[nH]c2ccccc12)C(=O)NCCc1ccccc1` (some centres undefined), the Emax in assay [1] is 91. Besides, the NA entry (at Neuromedin-B receptor [2]; in assay [3]) was “inactive” each time. In assay [4], this compound had an EC50 of 19 nM.

In the case of `C[C@H](NC(=O)Cc1ccc(Cl)cc1)C(=O)N[C@@H](Cc1c[nH]c2ccccc12)C(=O)NCCc1ccccc1`, in assay [1], the Emax was 75. Besides, the NA result (on Neuromedin-B receptor [2]; in assay [3]) was “inactive” throughout. In addition, the EC50 in assay [4] came to 140 nM.

`O=C(CN1CCN(Cc2ccccc2)CC1)NC(Cc1c[nH]c2ccccc12)C(=O)NCCc1ccccc1` (centres undefined) showed an Emax in assay [1] of 90. In addition, the NA result (on Neuromedin-B receptor [2]; in assay [3]) was “inactive” in each case. Also, a half-maximal effect in assay [4] (EC50) was put at 70 nM.
